Compound activity as filed in PubChem BioAssay.
A selection: hits, their analogues and other compounds. The true share with any hit is near 2.6%.
NPY-Y1 PAM-ag: potentiators or agonists of human neuropeptide Y receptor Y1; activation, % at 3.6 µM; actives 0.37% (n = 220,000); AID 1304; NPY-Y1 expressing cells, potentiator/agonist activation; P25929; in the data active means activation above about 33%, passing the limit was not always enough;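 further: cells stimulated with NPY at EC10 then isoproterenol at EC100; 0% = low agonist plus stimulus and 100% = saturating agonist plus stimulus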
MT stabilizer: microtubule stabilization, imaging screen; HeLa tubulin immunostaining HCS, 24 h; share of cells brighter than vehicle mean+2SD; % tubulin-high responders, % at 10 µM; actives 0.83% (n = 200,000); AID 2205;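 active means plate Z-score above 3 for both tubulin-high and condensed-nucleus cell shares, with cell loss under 80%, at 10 µM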;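 further: anti alpha tubulin signal scored within the nucleus-defined area of each cell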
NPY Y1 blocker: antagonists of human neuropeptide Y receptor Y1 | P25929 | inhibition, % at 3.6 µM | HEK293-CNG Y1 cells, membrane potential fluorescence; NPY at EC95, then isoproterenol | actives 1% (n = 200,000);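 active means inhibition above the campaign mean inhibition of all tested compounds plus 3 SD, cut at about 20% in these data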;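 further: 0% = DMSO wells given NPY plus isoproterenol and 100% = isoproterenol alone without NPY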
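Material: HEK293 cells with Y1 receptor plus CNG channel; times: compound incubation 1 h at room temperature, readout 45 min post-stimulation; signal: fluorescence, membrane potential probe; read-out basis: fluorescence ratio normalized to % inhibition between controls; benchmarks: full-block control isoproterenol-only wells, zero-block control NPY plus isoproterenol wells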
NPY-Y2 antag: blocks the human neuropeptide Y Y2 receptor; P49146; NPY-Y2 expressing cells, antagonist mode; inhibition, % at 2.7 µM; actives 0.99% (n = 140,000); AID 793; in the data active means inhibition above about 17%;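 further: 0% = vehicle with agonist challenge and 100% = reference antagonist with challenge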
Target sequence (P49146 whole entry, looked up): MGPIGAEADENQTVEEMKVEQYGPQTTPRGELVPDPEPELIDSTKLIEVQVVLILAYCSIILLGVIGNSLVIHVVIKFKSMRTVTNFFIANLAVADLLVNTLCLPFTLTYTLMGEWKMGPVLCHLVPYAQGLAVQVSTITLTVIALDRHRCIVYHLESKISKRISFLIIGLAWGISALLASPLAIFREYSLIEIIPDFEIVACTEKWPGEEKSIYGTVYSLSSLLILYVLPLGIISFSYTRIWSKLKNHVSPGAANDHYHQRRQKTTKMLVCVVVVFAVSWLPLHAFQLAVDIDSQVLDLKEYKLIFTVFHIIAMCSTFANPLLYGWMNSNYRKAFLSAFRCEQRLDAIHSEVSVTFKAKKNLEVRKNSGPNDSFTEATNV
b-catenin transl: alters nuclear translocation of beta-catenin in HeLa cells. immunofluorescence imaging. nuclear translocation activity, % at 5 µM. actives 0.3% (n = 190,000);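 active means nuclear translocation activity above 50% at 5 µM, with a well cell count of 50 or more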;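 further: per-cell ratio of nuclear to cytoplasmic median beta-catenin stain intensity; plate controls were DMSO negative control for no effect and GSK-3 inhibitor IX positive control for full effect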
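Read-out: Nuclear/cytoplasmic beta-catenin signal ratio, % activation | Assay system: Human HeLa cell line | Times: 24 h compound exposure at 37°C, 5% CO2 | Signal: Fluorescence imaging of beta-catenin antibody stain plus DAPI | Dosing: 5 µM primary, 0.02–20 µM confirmation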
NPY2 pot ag: potentiators or agonists of human neuropeptide Y receptor Y2. P49146. activation, % at 3.6 µM. AID 1359. actives 0.45% (n = 220,000). cells expressing NPY-Y2, potentiator/agonist read-out; in the data active means activation above about 27%;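 further: cells stimulated with NPY near EC25 plus isoproterenol at EC100; 0% = vehicle plus submaximal agonist and 100% = vehicle plus saturating agonist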
The depositor's hits bear a star; / = no result given.

SMILES	NPY-Y1 PAM-ag	MT stabilizer	NPY Y1 blocker	NPY-Y2 antag	b-catenin transl	NPY2 pot ag
CNc1ccc(Br)cc(C(=O)/C=C/c2cccc(Cl)c2Cl)c1=O	14	9.9*	2	/	1	5
CSc1cc(-c2ccccc2)n(Cc2ccccc2Cl)c(=O)c1C#N	3	43*	-1	-1	/	-8
COc1ccccc1Cn1c(SCC(N)=O)nc2c(oc3ccccc32)c1=O	4	1	3	/	2	-1
COc1ccc(Nc2nc(N3CCCCC3)nc(N3CCCCC3)n2)c(OC)c1	/	/	/	/	-2	/
COc1cc(S(=O)(=O)NC2CCCCC2)c(C)cc1C	2	4	3	/	-1	-3
O=S(=O)(CCN1C=CC(C(F)(F)F)=NCC1)c1ccc(Cl)cc1Cl	-9	/	/	/	-4	-15
Brc1ccc2c(c1)C(C1=NCCN1)c1ccccc1CS2 (centres undefined)	-8	24	5	4	51*	14
Nc1ccc(O)c2c1C(=O)c1ccccc1C2=O	54*	10	-10	-6	-4	57*
CC(=O)c1ccc(NC(=O)C(C)Nc2ccc(Cl)cc2)cc1 (centres undefined)	12	4	-3	/	0	11
O=C(Nc1cc(Cl)cc(Cl)c1)c1ccc(Cn2c(=O)[nH]c3ccsc3c2=O)cc1	46*	3	-7	-14	0	21
COc1ccc(Cc2nnc(NC(=O)CSc3ccc(C)cc3)s2)cc1OC	-10	2	22*	9	1	-20
N#Cc1cnn2ccc(-c3ccc4c(c3)CCC4)nc12	-7	9	8	/	/	-2
COc1cc(OC)c(NC(=O)c2ccccc2F)cc1Cl	-8	2	9	/	2	-3
O=C(Nc1ccc(Cl)c(Cl)c1)c1csc(-c2ccccc2)n1	-6	1	8	3	1	4
Cc1onc(-c2c(Cl)cccc2Cl)c1C(N)=O	6	3	-5	5	0	3
Cc1nc(C)c(C(=O)N/N=C/c2ccco2)s1	12	6	2	/	1	4
CCn1nc(C)c(C(=O)Nc2cc(Oc3ccc(Cl)cc3)cc([N+](=O)[O-])c2)c1C	-18	29*	-2	9	3	-17
CCC(=O)N(CCC(c1ccccc1)c1ccco1)Cc1cccs1 (centres undefined)	-12	5	27*	22*	0	-5
CCc1cccc2c(C(=O)CN3C(=O)NC(C)(c4cccc5ccccc45)C3=O)c[nH]c12 (centres undefined)	43*	13	-13	/	-3	37*
Cc1cccc(-n2ncc3c(NCc4ccccc4)ncnc32)c1	-8	6	1	7	-1	15
CCCCCCNc1c([N+](=O)[O-])c(=O)sc2ccccc12	-2	5	-1	/	1	1
Cc1ccc(SCc2[nH]nc3c2C(C(C)C)C(C#N)=C(N)O3)cc1 (centres undefined)	21	3	-7	2	-2	13
CSc1ccccc1NC(=O)COC(=O)c1c[nH]c(=O)[nH]c1=O	-10	/	/	/	1	-10
COCCn1c(=O)[nH]c2cc(C(=O)NCC3CCCO3)ccc2c1=O (centres undefined)	74*	4	-2	-1	1	12
N#CC1=C(N)Oc2n[nH]c(-c3cccs3)c2C1c1ccsc1 (centres undefined)	9	7	28*	6	/	-6
SMILES	NPY-Y1 PAM-ag	MT stabilizer	NPY Y1 blocker	NPY-Y2 antag	b-catenin transl	NPY2 pot ag
COc1ccc(-c2cc(C(F)F)n3ncc(C(=O)NCC4CCCO4)c3n2)cc1 (centres undefined)	-33	1	29*	29*	-1	-24
O=[N+]([O-])c1ccc(N=Nc2ccc(O)cc2O)cc1	31	22*	-4	5	/	-1
COc1ccc2c(c1)c(C(=O)N/N=C/c1ccc(Br)cc1)c(C)n2C	-10	/	/	/	3	-40
CCCOc1c(OC)cccc1C1CC(=O)Nc2cc(OC)c(OC)c(OC)c21 (centres undefined)	-20	3	-3	7	/	-4
Cc1ccc(OCCN2CCN(c3nc(NCc4ccco4)c4ccccc4n3)CC2)cc1	-58	3	34*	30*	3	-7
O=C(NCc1nc2ccccc2[nH]1)c1ccc(Cl)c(S(=O)(=O)N2CCCC2)c1	-16	4	-5	1	-1	-5
